# Test system: Fibroblast
# Test: Multiplex assay against human fibroblast
# Type: toxicity, cell-based
# Outline: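 Live cells were stained at seeding with Hoechst33342, BioTracker Green Microtubule Cytoskeleton Dye, MitoTracker Red and Annexin V Alexa Fluor 680. Following compound addition, they were imaged on a CQ1 microscope at 37°C and 5% CO2 and gated by CellPathfinder machine learning into Hoechst high-intensity objects or normal cells, with normal cells split into healthy, pyknosed or fragmented nuclei and pyknosed cells into mitotic or apoptotic. Tubulin, mitochondrial-mass and membrane-permeability phenotypes are per cents of healthy-nucleus cells.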
# [1] = 12 h, 1 µM, compound concentration 1 uM, replicate 1
# [2] = 12 h, 1 µM, compound concentration 1 uM, replicate 2
# [3] = 12 h, 10 µM, compound concentration 10 uM, replicate 1
# [4] = 12 h, 10 µM, compound concentration 10 uM, replicate 2
# [5] = 24 h, 1 µM, compound concentration 1 uM, replicate 1
# [6] = 24 h, 1 µM, compound concentration 1 uM, replicate 2
# [7] = 24 h, 10 µM, compound concentration 10 uM, replicate 1
# [8] = 24 h, 10 µM, compound concentration 10 uM, replicate 2
# [9] = 48 h, 1 µM, compound concentration 1 uM, replicate 1
# [10] = 48 h, 1 µM, compound concentration 1 uM, replicate 2
# [11] = 48 h, 10 µM, compound concentration 10 uM, replicate 1
# [12] = 48 h, 10 µM, compound concentration 10 uM, replicate 2
compound,measurement,setting,value
OC1(c2ccc(Cl)cc2)CCN(Cc2c[nH]c3ccccc23)CC1,Population Apoptotic (%),[1],58%
same,Population Fragmented Nuclei (%),[1],26%
same,Population Healthy Nuclei (%),[1],41%
same,Population Hoechst High Intensity Objects (%),[1],11%
same,Population Membrane Permeable-Phenotype (%),[1],22%
same,Population Mitochondria Different-Phenotype (%),[1],6%
same,Population Mitotic Cells (%),[1],41%
same,Population Normal (%),[1],88%
same,Population Pyknosed Nuclei (%),[1],32%
same,Population Tubulin-Different-Phenotype (%),[1],33%
same,Total Cell Count,[1],169
same,Population Apoptotic (%),[2],0%
same,Population Fragmented Nuclei (%),[2],13%
same,Population Healthy Nuclei (%),[2],77%
same,Population Hoechst High Intensity Objects (%),[2],10%
same,Population Membrane Permeable-Phenotype (%),[2],3%
same,Population Mitochondria Different-Phenotype (%),[2],13%
same,Population Mitotic Cells (%),[2],100%
same,Population Normal (%),[2],89%
same,Population Pyknosed Nuclei (%),[2],9%
same,Population Tubulin-Different-Phenotype (%),[2],9%
same,Total Cell Count,[2],78
same,Population Apoptotic (%),[3],63%
same,Population Fragmented Nuclei (%),[3],37%
same,Population Healthy Nuclei (%),[3],38%
same,Population Hoechst High Intensity Objects (%),[3],30%
same,Population Membrane Permeable-Phenotype (%),[3],13%
same,Population Mitochondria Different-Phenotype (%),[3],34%
same,Population Mitotic Cells (%),[3],36%
same,Population Normal (%),[3],69%
same,Population Pyknosed Nuclei (%),[3],23%
same,Population Tubulin-Different-Phenotype (%),[3],90%
same,Total Cell Count,[3],246
same,Population Apoptotic (%),[4],42%
same,Population Fragmented Nuclei (%),[4],13%
same,Population Hoechst High Intensity Objects (%),[4],3%
same,Population Membrane Permeable-Phenotype (%),[4],4%
same,Population Mitochondria Different-Phenotype (%),[4],95%
same,Population Mitotic Cells (%),[4],57%
same,Population Normal (%),[4],96%
same,Population Pyknosed Nuclei (%),[4],47%
same,Population Tubulin-Different-Phenotype (%),[4],60%
same,Total Cell Count,[4],74
same,Population Apoptotic (%),[5],52%
same,Population Fragmented Nuclei (%),[5],29%
same,Population Healthy Nuclei (%),[5],47%
same,Population Hoechst High Intensity Objects (%),[5],14%
same,Population Membrane Permeable-Phenotype (%),[5],25%
same,Population Mitochondria Different-Phenotype (%),[5],10%
same,Population Mitotic Cells (%),[5],47%
same,Population Normal (%),[5],85%
same,Population Pyknosed Nuclei (%),[5],22%
same,Population Tubulin-Different-Phenotype (%),[5],42%
same,Total Cell Count,[5],174
same,Population Apoptotic (%),[6],20%
same,Population Fragmented Nuclei (%),[6],5%
same,Population Healthy Nuclei (%),[6],88%
same,Population Hoechst High Intensity Objects (%),[6],8%
same,Population Membrane Permeable-Phenotype (%),[6],4%
same,Population Mitochondria Different-Phenotype (%),[6],13%
same,Population Mitotic Cells (%),[6],80%
same,Population Normal (%),[6],91%
same,Population Pyknosed Nuclei (%),[6],6%
same,Population Tubulin-Different-Phenotype (%),[6],8%
same,Total Cell Count,[6],77
same,Population Apoptotic (%),[7],64%
same,Population Fragmented Nuclei (%),[7],24%
same,Population Healthy Nuclei (%),[7],50%
same,Population Hoechst High Intensity Objects (%),[7],43%
same,Population Membrane Permeable-Phenotype (%),[7],20%
same,Population Mitochondria Different-Phenotype (%),[7],51%
same,Population Mitotic Cells (%),[7],35%
same,Population Normal (%),[7],56%
same,Population Pyknosed Nuclei (%),[7],24%
same,Population Tubulin-Different-Phenotype (%),[7],75%
same,Total Cell Count,[7],224
same,Population Apoptotic (%),[8],66%
same,Population Fragmented Nuclei (%),[8],21%
same,Population Healthy Nuclei (%),[8],27%
same,Population Hoechst High Intensity Objects (%),[8],5%
same,Population Membrane Permeable-Phenotype (%),[8],5%
same,Population Mitochondria Different-Phenotype (%),[8],94%
same,Population Mitotic Cells (%),[8],33%
same,Population Normal (%),[8],94%
same,Population Pyknosed Nuclei (%),[8],51%
same,Population Tubulin-Different-Phenotype (%),[8],52%
same,Total Cell Count,[8],85
same,Population Apoptotic (%),[9],82%
same,Population Fragmented Nuclei (%),[9],33%
same,Population Healthy Nuclei (%),[9],26%
same,Population Hoechst High Intensity Objects (%),[9],0%
same,Population Membrane Permeable-Phenotype (%),[9],54%
same,Population Mitochondria Different-Phenotype (%),[9],0%
same,Population Mitotic Cells (%),[9],17%
same,Population Normal (%),[9],100%
same,Population Pyknosed Nuclei (%),[9],40%
same,Population Tubulin-Different-Phenotype (%),[9],90%
same,Total Cell Count,[9],42
same,Population Apoptotic (%),[10],50%
same,Population Fragmented Nuclei (%),[10],43%
same,Population Healthy Nuclei (%),[10],54%
same,Population Hoechst High Intensity Objects (%),[10],14%
same,Population Membrane Permeable-Phenotype (%),[10],5%
same,Population Mitochondria Different-Phenotype (%),[10],1%
same,Population Mitotic Cells (%),[10],50%
same,Population Normal (%),[10],85%
same,Population Pyknosed Nuclei (%),[10],1%
same,Population Tubulin-Different-Phenotype (%),[10],46%
same,Total Cell Count,[10],119
same,Population Fragmented Nuclei (%),[11],36%
same,Population Healthy Nuclei (%),[11],26%
same,Population Hoechst High Intensity Objects (%),[11],40%
same,Population Membrane Permeable-Phenotype (%),[11],16%
same,Population Mitochondria Different-Phenotype (%),[11],56%
same,Population Normal (%),[11],59%
same,Population Pyknosed Nuclei (%),[11],37%
same,Population Tubulin-Different-Phenotype (%),[11],70%
same,Total Cell Count,[11],191
same,Population Apoptotic (%),[12],90%
same,Population Fragmented Nuclei (%),[12],39%
same,Population Healthy Nuclei (%),[12],24%
same,Population Hoechst High Intensity Objects (%),[12],30%
same,Population Membrane Permeable-Phenotype (%),[12],17%
same,Population Mitochondria Different-Phenotype (%),[12],47%
same,Population Mitotic Cells (%),[12],9%
same,Population Normal (%),[12],69%
same,Population Pyknosed Nuclei (%),[12],35%
same,Population Tubulin-Different-Phenotype (%),[12],52%
same,Total Cell Count,[12],133
CN1CCN(c2ccc(OC(F)(F)F)c(Nc3ncc4c(n3)-c3c(c(C(N)=O)nn3CCO)CC4)c2)CC1 [ONVANSERTIB],Population Apoptotic (%),[1],63%
same,Population Fragmented Nuclei (%),[1],23%
same,Population Healthy Nuclei (%),[1],35%
same,Population Hoechst High Intensity Objects (%),[1],19%
same,Population Membrane Permeable-Phenotype (%),[1],29%
same,Population Mitochondria Different-Phenotype (%),[1],10%
same,Population Mitotic Cells (%),[1],36%
same,Population Normal (%),[1],80%
same,Population Pyknosed Nuclei (%),[1],40%
same,Population Tubulin-Different-Phenotype (%),[1],41%
same,Total Cell Count,[1],168
same,Population Apoptotic (%),[2],25%
same,Population Fragmented Nuclei (%),[2],11%
same,Population Healthy Nuclei (%),[2],80%
same,Population Hoechst High Intensity Objects (%),[2],14%
same,Population Membrane Permeable-Phenotype (%),[2],0%
same,Population Mitochondria Different-Phenotype (%),[2],14%
same,Population Mitotic Cells (%),[2],75%
same,Population Normal (%),[2],85%
same,Population Pyknosed Nuclei (%),[2],7%
same,Population Tubulin-Different-Phenotype (%),[2],16%
same,Total Cell Count,[2],66
same,Population Apoptotic (%),[3],68%
same,Population Fragmented Nuclei (%),[3],34%
same,Population Healthy Nuclei (%),[3],36%
same,Population Hoechst High Intensity Objects (%),[3],15%
same,Population Membrane Permeable-Phenotype (%),[3],3%
same,Population Mitochondria Different-Phenotype (%),[3],9%
same,Population Mitotic Cells (%),[3],32%
same,Population Normal (%),[3],84%
same,Population Pyknosed Nuclei (%),[3],29%
same,Population Tubulin-Different-Phenotype (%),[3],64%
same,Population Apoptotic (%),[4],40%
same,Population Fragmented Nuclei (%),[4],9%
same,Population Healthy Nuclei (%),[4],78%
same,Population Hoechst High Intensity Objects (%),[4],19%
same,Population Membrane Permeable-Phenotype (%),[4],0%
same,Population Mitochondria Different-Phenotype (%),[4],84%
same,Population Mitotic Cells (%),[4],60%
same,Population Normal (%),[4],80%
same,Population Pyknosed Nuclei (%),[4],12%
same,Population Tubulin-Different-Phenotype (%),[4],78%
same,Total Cell Count,[4],61
same,Population Apoptotic (%),[5],53%
same,Population Fragmented Nuclei (%),[5],25%
same,Population Healthy Nuclei (%),[5],41%
same,Population Hoechst High Intensity Objects (%),[5],24%
same,Population Membrane Permeable-Phenotype (%),[5],25%
same,Population Mitochondria Different-Phenotype (%),[5],7%
same,Population Mitotic Cells (%),[5],46%
same,Population Normal (%),[5],75%
same,Population Pyknosed Nuclei (%),[5],33%
same,Population Tubulin-Different-Phenotype (%),[5],61%
same,Total Cell Count,[5],165
same,Population Apoptotic (%),[6],57%
same,Population Fragmented Nuclei (%),[6],21%
same,Population Healthy Nuclei (%),[6],65%
same,Population Hoechst High Intensity Objects (%),[6],5%
same,Population Membrane Permeable-Phenotype (%),[6],5%
same,Population Mitochondria Different-Phenotype (%),[6],32%
same,Population Mitotic Cells (%),[6],42%
same,Population Normal (%),[6],94%
same,Population Pyknosed Nuclei (%),[6],13%
same,Population Tubulin-Different-Phenotype (%),[6],11%
same,Total Cell Count,[6],73
same,Population Apoptotic (%),[7],58%
same,Population Fragmented Nuclei (%),[7],39%
same,Population Healthy Nuclei (%),[7],37%
same,Population Hoechst High Intensity Objects (%),[7],18%
same,Population Membrane Permeable-Phenotype (%),[7],28%
same,Population Mitochondria Different-Phenotype (%),[7],0%
same,Population Mitotic Cells (%),[7],41%
same,Population Normal (%),[7],81%
same,Population Pyknosed Nuclei (%),[7],23%
same,Population Tubulin-Different-Phenotype (%),[7],66%
same,Total Cell Count,[7],127
same,Population Apoptotic (%),[8],40%
same,Population Fragmented Nuclei (%),[8],11%
same,Population Healthy Nuclei (%),[8],77%
same,Population Hoechst High Intensity Objects (%),[8],16%
same,Population Membrane Permeable-Phenotype (%),[8],5%
same,Population Mitochondria Different-Phenotype (%),[8],82%
same,Population Mitotic Cells (%),[8],60%
same,Population Normal (%),[8],83%
same,Population Pyknosed Nuclei (%),[8],11%
same,Population Tubulin-Different-Phenotype (%),[8],55%
same,Total Cell Count,[8],55
same,Population Apoptotic (%),[9],53%
same,Population Fragmented Nuclei (%),[9],38%
same,Population Healthy Nuclei (%),[9],37%
same,Population Hoechst High Intensity Objects (%),[9],21%
same,Population Membrane Permeable-Phenotype (%),[9],25%
same,Population Mitochondria Different-Phenotype (%),[9],6%
same,Population Mitotic Cells (%),[9],46%
same,Population Normal (%),[9],78%
same,Population Pyknosed Nuclei (%),[9],24%
same,Population Tubulin-Different-Phenotype (%),[9],65%
same,Total Cell Count,[9],146
same,Population Apoptotic (%),[10],40%
same,Population Fragmented Nuclei (%),[10],25%
same,Population Healthy Nuclei (%),[10],68%
same,Population Hoechst High Intensity Objects (%),[10],17%
same,Population Membrane Permeable-Phenotype (%),[10],13%
same,Population Mitochondria Different-Phenotype (%),[10],1%
same,Population Mitotic Cells (%),[10],60%
same,Population Normal (%),[10],82%
same,Population Pyknosed Nuclei (%),[10],5%
same,Population Tubulin-Different-Phenotype (%),[10],23%
same,Population Apoptotic (%),[11],50%
same,Population Fragmented Nuclei (%),[11],46%
same,Population Healthy Nuclei (%),[11],40%
same,Population Hoechst High Intensity Objects (%),[11],23%
same,Population Membrane Permeable-Phenotype (%),[11],19%
same,Population Mitochondria Different-Phenotype (%),[11],9%
same,Population Mitotic Cells (%),[11],50%
same,Population Normal (%),[11],76%
same,Population Pyknosed Nuclei (%),[11],13%
same,Population Tubulin-Different-Phenotype (%),[11],69%
same,Total Cell Count,[11],136
same,Population Fragmented Nuclei (%),[12],37%
same,Population Healthy Nuclei (%),[12],58%
same,Population Hoechst High Intensity Objects (%),[12],20%
same,Population Membrane Permeable-Phenotype (%),[12],7%
same,Population Mitochondria Different-Phenotype (%),[12],4%
same,Population Normal (%),[12],79%
same,Population Pyknosed Nuclei (%),[12],4%
same,Population Tubulin-Different-Phenotype (%),[12],73%
same,Total Cell Count,[12],241

# — ChEMBL document CHEMBL4689842, “EUbOPEN Chemogenomics Library wave 1” (2021)
